# Results taken from ChEMBL document CHEMBL2146388, “Sinularosides A and B, bioactive 9,11-secosteroidal glycosides from the South China Sea soft coral Sinularia humilis Ofwegen” (J Nat Prod, 2012).
# Activity calls are given as the source filed them. No cut-off for these calls is given here.
# How the values were obtained:
# Microbotryum violaceum = experiment: Antifungal activity against Microbotryum violaceum assessed as zone of inhibition at 0.05 mg by agar diffusion method; assay type: functional; conditions: read-out: IZ
# Summary of the method: (§1)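 Fungi are grown on MPY medium. A 9 mm sterile filter disk is loaded with 0.05 mg of compound (50 μL of a 1.0 mg/mL acetone solution), laid on the agar, and then sprayed with a fungal suspension. The inhibition zone is scored, with an acetone control.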
# Priestia megaterium = experiment: Antibacterial activity against Bacillus megaterium assessed as zone of inhibition at 0.05 mg by agar diffusion method; assay type: functional; conditions: read-out: IZ
# Summary of the method: (§2)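 Compound is dissolved in acetone at 1.0 mg/mL, and 0.05 mg is applied to a sterile 9 mm filter disk. The disk is placed on NB agar and sprayed with a bacterial suspension. Read-out is the inhibition zone around the disk. Acetone serves as the solvent control.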
# Caco-2 = experiment: Cytotoxicity against human Caco2 cells by MTT assay; assay type: functional, cell-based
# Summary of the method: (§3)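 Growth inhibition is read colorimetrically by a modified MTT method on HepG2 or Caco-2 cells. Adriamycin is the positive control. IC50 is reported.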
# HepG2 = experiment: Cytotoxicity against human HepG2 cells by MTT assay; assay type: functional, cell-based; summary of the method: as §3
# Zymoseptoria tritici = experiment: Antifungal activity against Septoria tritici assessed as zone of inhibition at 0.05 mg by agar diffusion method; assay type: functional; conditions: read-out: IZ; summary of the method: as §1
# Escherichia coli = experiment: Antibacterial activity against Escherichia coli assessed as zone of inhibition at 0.05 mg by agar diffusion method; assay type: functional; conditions: read-out: IZ; summary of the method: as §2
# [Chlorella] fusca = Antimicrobial activity against Chlorella fusca assessed as zone of inhibition at 0.05 mg by agar diffusion method; assay type: functional; conditions: Scenedesmus fuscus; read-out: IZ
# Summary of the method: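 The microalga Chlorella fusca is tested on CP medium. A sterile 9 mm paper disk carries 0.05 mg of compound from a 1.0 mg/mL acetone solution and is placed on the agar, which is then sprayed with the algal suspension. The zone of growth inhibition is recorded, with acetone as control.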
structure (smiles),measurement,setting,value
C=C(CC[C@@H](C)[C@H]1CC[C@@H]([C@@H]2CC=C3C[C@@H](O[C@@H]4O[C@@H](C)[C@@H](O)[C@@H](O)[C@@H]4O)CC[C@]3(C)C2=O)[C@]1(C)CCO)C(C)C [SINULAROSIDE A],zone of inhibition at 50 µg/disc,Microbotryum violaceum,17 mm
same,zone of inhibition at 50 µg/disc,Priestia megaterium,30 mm
same,growth inhibition (GI),Caco-2,inactive
same,growth inhibition (GI),HepG2,inactive
same,zone of inhibition at 50 µg/disc,Zymoseptoria tritici,14 mm
same,zone of inhibition at 50 µg/disc,Escherichia coli,0 mm
same,zone of inhibition at 50 µg/disc,[Chlorella] fusca,12 mm
CN[C@@H]1[C@H](O[C@H]2[C@H](O[C@H]3[C@H](O)[C@@H](O)[C@H](N=C(N)N)[C@@H](O)[C@@H]3N=C(N)N)O[C@@H](C)[C@]2(O)C=O)O[C@@H](CO)[C@H](O)[C@H]1O [STREPTOMYCIN],zone of inhibition at 50 µg/disc,Priestia megaterium,30 mm
same,zone of inhibition at 50 µg/disc,Escherichia coli,25 mm
CC1(C)S[C@@H]2[C@H](NC(=O)Cc3ccccc3)C(=O)N2[C@H]1C(=O)O [PENICILLIN G],zone of inhibition at 50 µg/disc,Priestia megaterium,28 mm
same,zone of inhibition at 50 µg/disc,Escherichia coli,20 mm
C=C(CC[C@@H](C)[C@H]1CC[C@@H]([C@@H]2CC=C3C[C@@H](O[C@@H]4O[C@@H](C)[C@@H](OC(C)=O)[C@@H](O)[C@@H]4O)CC[C@]3(C)C2=O)[C@]1(C)CCO)C(C)C [SINULAROSIDE B],zone of inhibition at 50 µg/disc,Microbotryum violaceum,17 mm
same,zone of inhibition at 50 µg/disc,Priestia megaterium,30 mm
same,growth inhibition (GI),Caco-2,inactive
same,growth inhibition (GI),HepG2,inactive
same,zone of inhibition at 50 µg/disc,Zymoseptoria tritici,15 mm
same,zone of inhibition at 50 µg/disc,Escherichia coli,0 mm
same,zone of inhibition at 50 µg/disc,[Chlorella] fusca,14 mm
CC(=O)N1CCN(c2ccc(OCC3COC(Cn4ccnc4)(c4ccc(Cl)cc4Cl)O3)cc2)CC1 (configuration not stated) [KETOCONAZOLE],zone of inhibition at 50 µg/disc,Microbotryum violaceum,15 mm
same,zone of inhibition at 50 µg/disc,Zymoseptoria tritici,14 mm
COc1cccc2c1C(=O)c1c(O)c3c(c(O)c1C2=O)C[C@@](O)(C(=O)CO)C[C@@H]3O[C@H]1C[C@H](N)[C@H](O)[C@H](C)O1 [DOXORUBICIN],IC50,Caco-2,2.7 µM
same,IC50,HepG2,2.7 µM
